Molecules are shown by their SMILES. Converted amounts (≈) assume the structure as drawn.

In one assay the test system is Shigella sonnei. Nature of the assay: Antimicrobial activity against Shigella sonnei UIH-1 expressing beta-lactamase CTX-M-64 by broth microdilution method. The class given is functional. To be noted: Shigella sonnei, UIH-1; read-out: MIC. In a few lines:
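MICs determined by CLSI broth microdilution on an automated panel system. […] Susceptibility categories assigned by CLSI criteria.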
Regarding `C[C@H]1[C@H](NC(=O)/C(=N\OC(C)(C)C(=O)O)c2csc(N)n2)C(=O)N1S(=O)(=O)O` [AZTREONAM], the MIC (usually the lowest concentration found to suppress growth) worked out at 32 µg/mL (≈ 73.5 µM).
On the same count and under the same terms, as for `CC1(C)S[C@@H]2[C@H](NC(=O)[C@H](N)c3ccccc3)C(=O)N2[C@H]1C(=O)O` [AMPICILLIN], the figure is more than 16 µg/mL.
Still for that read-out and setting: for `CO[C@@]1(NC(=O)Cc2cccs2)C(=O)N2C(C(=O)O)=C(COC(N)=O)CS[C@@H]21` [CEFOXITIN] the value was not above 2 µg/mL; for `CO/N=C(\C(=O)N[C@@H]1C(=O)N2C(C(=O)O)=C(COC(C)=O)CS[C@H]12)c1csc(N)n1` [CEFOTAXIME], 1020 µg/mL (≈ 2250 µM).
On the same count and under the same terms, as for `CCN1CCN(C(=O)N[C@@H](C(=O)N[C@@H]2C(=O)N3[C@@H]2SC(C)(C)[C@@H]3C(=O)O)c2ccccc2)C(=O)C1=O` [PIPERACILLIN], the figure is more than 64 µg/mL; as for `C[C@@H](O)[C@H]1C(=O)N2C(C(=O)O)=C(SCCNC=N)C[C@H]12` [IMIPENEM ANHYDROUS], not above 0.5 µg/mL.

The subject of another assay is Escherichia coli. Nature of the assay: Antimicrobial activity against rifampicin-resistant Escherichia coli X1037 by broth microdilution method in presence of 4 ug/ml beta-lactamase inhibitor clavulanic acid.
Conditions: not given
The format is functional. In general terms: In broth dilution the organism is exposed to a series of concentrations in liquid medium.
With `CO/N=C(\C(=O)N[C@@H]1C(=O)N2C(C(=O)O)=C(COC(C)=O)CS[C@H]12)c1csc(N)n1` [CEFOTAXIME], the minimal inhibitory concentration (MIC) is not above 0.12 µg/mL.

The test system of a further assay is Escherichia coli. The assay is described as follows: Antimicrobial activity against Escherichia coli XL-1 Blue harboring plasmid CL1920 by broth microdilution method in presence of 4 ug/ml beta-lactamase inhibitor clavulanic acid.
Conditions: not given
The format is functional.
For `CO/N=C(\C(=O)N[C@@H]1C(=O)N2C(C(=O)O)=C(COC(C)=O)CS[C@H]12)c1csc(N)n1` [CEFOTAXIME], the MIC was not above 0.12 µg/mL.

The test system of the next assay is Shigella sonnei. Nature of the assay: Antimicrobial activity against Shigella sonnei UIH-1 expressing beta-lactamase CTX-M-64 by broth microdilution method in presence of 4 ug/ml beta-lactamase inhibitor clavulanic acid. The format is functional.
Conditions: not given
As to `CO/N=C(\C(=O)N[C@@H]1C(=O)N2C(C(=O)O)=C(COC(C)=O)CS[C@H]12)c1csc(N)n1` [CEFOTAXIME], the MIC is not above 0.12 µg/mL.

For a further assay, the system named is Shigella sonnei. To be noted: UIH-1.
For `CC1(C)S[C@@H]2[C@H](NC(=O)[C@H](N)c3ccccc3)C(=O)N2[C@H]1C(=O)O` [AMPICILLIN], the kcat/Km amounted to 1.9 ×10⁶ /M/s.
Turning to `CO/N=C(\C(=O)N[C@@H]1C(=O)N2C(C(=O)O)=C(COC(C)=O)CS[C@H]12)c1csc(N)n1` [CEFOTAXIME], the kcat/Km was determined as 1.9 ×10⁶ /M/s.

A further assay deals with Escherichia coli. The assay is described as follows: Antimicrobial activity against rifampicin-resistant Escherichia coli X1037 transconjugant by broth microdilution method.
Conditions: not given
The format is functional.
On to `C[C@H]1[C@H](NC(=O)/C(=N\OC(C)(C)C(=O)O)c2csc(N)n2)C(=O)N1S(=O)(=O)O` [AZTREONAM], for which 64 µg/mL (≈ 147 µM) was the least that counted as inhibitory (MIC).
On the same count and under the same terms, for `CC1(C)S[C@@H]2[C@H](NC(=O)[C@H](N)c3ccccc3)C(=O)N2[C@H]1C(=O)O` [AMPICILLIN] the value was more than 16 µg/mL; for `CO[C@@]1(NC(=O)Cc2cccs2)C(=O)N2C(C(=O)O)=C(COC(N)=O)CS[C@@H]21` [CEFOXITIN], not above 2 µg/mL.
Still for that read-out and setting: as for `CO/N=C(\C(=O)N[C@@H]1C(=O)N2C(C(=O)O)=C(COC(C)=O)CS[C@H]12)c1csc(N)n1` [CEFOTAXIME], the figure is 2050 µg/mL (≈ 4500 µM); as for `CCN1CCN(C(=O)N[C@@H](C(=O)N[C@@H]2C(=O)N3[C@@H]2SC(C)(C)[C@@H]3C(=O)O)c2ccccc2)C(=O)C1=O` [PIPERACILLIN], more than 64 µg/mL.
On the same count and under the same terms, for `C[C@@H](O)[C@H]1C(=O)N2C(C(=O)O)=C(SCCNC=N)C[C@H]12` [IMIPENEM ANHYDROUS] the value was not above 0.5 µg/mL.

A further assay concerns Escherichia coli. The assay is described as follows: Antimicrobial activity against Escherichia coli XL-1 Blue transconjugant harboring beta-lactamase CTX-M-64 by broth microdilution method.
Conditions: not given
The class given is functional.
The molecule `CO/N=C(\C(=O)N[C@@H]1C(=O)N2C(C(=O)O)=C(COC(C)=O)CS[C@H]12)c1csc(N)n1` [CEFOTAXIME] displayed an MIC of more than 2048 µg/mL.

Still in this assay, the particulars now being: Escherichia coli, XL-1 Blue; read-out: MIC.
As for `C[C@H]1[C@H](NC(=O)/C(=N\OC(C)(C)C(=O)O)c2csc(N)n2)C(=O)N1S(=O)(=O)O` [AZTREONAM], the MIC is 1020 µg/mL (≈ 2350 µM).
The same measure, in the same setting: for `CC1(C)S[C@@H]2[C@H](NC(=O)[C@H](N)c3ccccc3)C(=O)N2[C@H]1C(=O)O` [AMPICILLIN] the value was more than 16 µg/mL.
Still for that read-out and setting: as for `CO[C@@]1(NC(=O)Cc2cccs2)C(=O)N2C(C(=O)O)=C(COC(N)=O)CS[C@@H]21` [CEFOXITIN], the figure is 8 µg/mL (≈ 18.7 µM).
Consider `CCN1CCN(C(=O)N[C@@H](C(=O)N[C@@H]2C(=O)N3[C@@H]2SC(C)(C)[C@@H]3C(=O)O)c2ccccc2)C(=O)C1=O` [PIPERACILLIN], for which the MIC is more than 64 µg/mL.
`C[C@@H](O)[C@H]1C(=O)N2C(C(=O)O)=C(SCCNC=N)C[C@H]12` [IMIPENEM ANHYDROUS]: the MIC is not above 0.5 µg/mL.

The test system of a further assay is Shigella sonnei. The assay is described as follows: Activity at Shigella sonnei UIH-1 beta-lactamase CTX-M-64 by spectrophotometry.
Conditions: not given
The essentials: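 Recombinant enzyme from E. coli BL21(DE3)pLysS/pET29a, purified by cation exchange and gel filtration. Assays at 37°C in 50 mM phosphate pH 7.0, six substrate concentrations, UV-vis readout. Km and kcat from Michaelis-Menten fits of initial rates.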
As to `CC1(C)S[C@@H]2[C@H](NC(=O)[C@H](N)c3ccccc3)C(=O)N2[C@H]1C(=O)O` [AMPICILLIN], the Km (as a rule, the substrate concentration at which the rate is half of its maximum) stood at 19.5 µM and the kcat (commonly the maximal rate divided by the concentration of active sites) worked out at 36.9 s⁻¹.
Take `CO/N=C(\C(=O)N[C@@H]1C(=O)N2C(C(=O)O)=C(COC(C)=O)CS[C@H]12)c1csc(N)n1` [CEFOTAXIME]: the Km came out at 103 µM and the kcat stood at 197 s⁻¹.

The next assay relates to Escherichia coli. The assay is described as follows: Antimicrobial activity against rifampicin-resistant Escherichia coli X1037 transconjugant by broth microdilution method in presence of 4 ug/ml beta-lactamase inhibitor clavulanic acid. The format is functional.
Conditions: not given
For `CO/N=C(\C(=O)N[C@@H]1C(=O)N2C(C(=O)O)=C(COC(C)=O)CS[C@H]12)c1csc(N)n1` [CEFOTAXIME], the MIC was not above 0.12 µg/mL.

A further assay concerns Escherichia coli. Nature of the assay: Antimicrobial activity against Escherichia coli XL-1 Blue harboring plasmid CL1920 by broth microdilution method.
Conditions: not given
The format is functional.
With `CC1(C)S[C@@H]2[C@H](NC(=O)[C@H](N)c3ccccc3)C(=O)N2[C@H]1C(=O)O` [AMPICILLIN], the MIC was not above 2 µg/mL.
Same read-out and setting: for `CO[C@@]1(NC(=O)Cc2cccs2)C(=O)N2C(C(=O)O)=C(COC(N)=O)CS[C@@H]21` [CEFOXITIN] the value was 4 µg/mL (≈ 9.36 µM); for `CO/N=C(\C(=O)N[C@@H]1C(=O)N2C(C(=O)O)=C(COC(C)=O)CS[C@H]12)c1csc(N)n1` [CEFOTAXIME], not above 0.25 µg/mL; for `CCN1CCN(C(=O)N[C@@H](C(=O)N[C@@H]2C(=O)N3[C@@H]2SC(C)(C)[C@@H]3C(=O)O)c2ccccc2)C(=O)C1=O` [PIPERACILLIN], not above 8 µg/mL.
Still for that read-out and setting: as for `C[C@@H](O)[C@H]1C(=O)N2C(C(=O)O)=C(SCCNC=N)C[C@H]12` [IMIPENEM ANHYDROUS], the figure is not above 0.5 µg/mL.

In the next assay the test system is Escherichia coli. The assay is described as follows: Antimicrobial activity against Escherichia coli XL-1 Blue transconjugant harboring beta-lactamase CTX-M-64 by broth microdilution method in presence of 4 ug/ml beta-lactamase inhibitor clavulanic acid. The class given is functional.
Conditions: not given
Turning to `CO/N=C(\C(=O)N[C@@H]1C(=O)N2C(C(=O)O)=C(COC(C)=O)CS[C@H]12)c1csc(N)n1` [CEFOTAXIME], the MIC was not above 0.12 µg/mL.

The subject of a further assay is Escherichia coli. Nature of the assay: Antimicrobial activity against rifampicin-resistant Escherichia coli X1037 by broth microdilution method. The format is functional.
Conditions: not given
In turn, `CC1(C)S[C@@H]2[C@H](NC(=O)[C@H](N)c3ccccc3)C(=O)N2[C@H]1C(=O)O` [AMPICILLIN] displayed an MIC not above 2 µg/mL.
Still for that read-out and setting: as for `CO[C@@]1(NC(=O)Cc2cccs2)C(=O)N2C(C(=O)O)=C(COC(N)=O)CS[C@@H]21` [CEFOXITIN], the figure is not above 2 µg/mL.
The molecule `CO/N=C(\C(=O)N[C@@H]1C(=O)N2C(C(=O)O)=C(COC(C)=O)CS[C@H]12)c1csc(N)n1` [CEFOTAXIME] returned an MIC not above 0.25 µg/mL.
Still for that read-out and setting: for `CCN1CCN(C(=O)N[C@@H](C(=O)N[C@@H]2C(=O)N3[C@@H]2SC(C)(C)[C@@H]3C(=O)O)c2ccccc2)C(=O)C1=O` [PIPERACILLIN] the value was not above 8 µg/mL.
On the same count and under the same terms, for `C[C@@H](O)[C@H]1C(=O)N2C(C(=O)O)=C(SCCNC=N)C[C@H]12` [IMIPENEM ANHYDROUS] the value was not above 0.5 µg/mL.

These data come from ChEMBL document CHEMBL1629574, “Novel chimeric beta-lactamase CTX-M-64, a hybrid of CTX-M-15-like and CTX-M-14 beta-lactamases, found in a Shigella sonnei strain resistant to various oxyimino-cephalosporins, including ceftazidime” (Antimicrob Agents Chemother, 2009).
